Results collected from several papers.
Target: Vascular endothelial growth factor receptor 2 (KDR, Homo sapiens, UniProt P35968)

| Compound | test | setting | measurement | result |
| --- | --- | --- | --- | --- |
| COc1ccc(COc2ccc(Cc3cnc(N)nc3N)cc2OC)cc1 | cell-free assay | 0.5 µM | remaining signal | 109% |
| COc1ccc(C=NNC(=O)c2sc(Nc3ccccc3)c(C(=O)Nc3ccc(OC)cc3)c2NC(C)=O)cc1 | enzyme activity, inhibitor | 100 µM | remaining activity | 35.1% |
| Oc1cccc(-c2nc(N3CCOCC3)c3oc4ncccc4c3n2)c1 | cell-free assay | 0.5 µM | remaining signal | 85.9% |
| Cc1ccc(C(=O)Nc2ccc(CN3CCN(C)CC3)c(C(F)(F)F)c2)cc1C#Cc1cnc2cccnn12 | cell-free assay | 23.5 nM | remaining signal | 15% |
| COc1ccc(NC(=O)c2c(Nc3ccccc3)sc(C(=O)NN=Cc3ccc(OC)c(O)c3)c2NC(C)=O)cc1 | enzyme activity, inhibitor | 10 µM | remaining activity | 46.1% |
| COc1cc2ncnc(Nc3ccc(Oc4ccccc4)c(C)c3C)c2cc1OC | enzyme activity, inhibitor | 1 µM | inhibition | 16% |
| Cc1ccc(NC(=O)c2ccc(C)c(C(F)(F)F)c2)cc1C#Cc1nn(C2CCC(O)CC2)c2ncnc(N)c12 (stereo not shown) | cell-free assay | 10 µM | remaining signal | 2% |
| CCC(=N\O)/C(C)=C/c1ccc(F)cc1 | cell-free assay, competition with immobilised ligand | 1 µM | remaining binding | 81% |
| Cc1ccc(C(=O)NCc2ccsc2)cc1C#Cc1cn(C(C)C)c2ncnc(N)c12 | enzyme activity, inhibitor | 1 µM | activity vs control | 0% |
| CC(=O)Nc1c(C(C)=O)c(=O)n(C)c2nc(-c3ccc(Cl)cc3Cl)c(-c3ccc(Cl)cc3)cc12 | cell-free assay, competition with immobilised ligand | 1 µM | remaining binding | 94% |
| CS(=O)(=O)Nc1cccc(-c2csc(NC(=O)CSc3nc4nccnc4c(=O)n3CCc3ccccc3)n2)c1 | enzyme activity, inhibitor | 10 µM | inhibition | 0% |
| c1nc2c(Nc3ccc4c(c3)OCCO4)nc(Nc3ccc4c(c3)OCCO4)nc2[nH]1 | enzyme activity, inhibitor | 10 µM | activity vs control | 11% |
| O=C1Nc2ccc(Cl)cc2C1=Cc1cc(Cl)c(O)c(Cl)c1 | cell-free assay | 0.5 µM | remaining signal | 86.1% |
| COc1ccc(NC(=O)c2c(Nc3ccccc3)sc(C(=O)NN=Cc3ccc(Cl)cc3)c2NC(C)=O)cc1 | enzyme activity, inhibitor | 10 nM | remaining activity | 96.1% |
| O=C1Nc2ccc(Br)cc2/C1=C/c1cc2c([nH]1)CCCC2 | cell-free assay | 0.5 µM | remaining signal | 70.9% |
| Cc1c[nH]c2nccc(Oc3c(F)cc(Nc4cc(Cl)nc(N)n4)cc3F)c12 | cell-free assay, competition with immobilised ligand | 0.1 µM | remaining binding | 81% |

| Compound | test | setting | measurement | result |
| --- | --- | --- | --- | --- |
| COc1ccc(NC(=O)c2c(Nc3ccccc3)sc(C(=O)NN=Cc3cc(OC)c(OC)c(OC)c3)c2NC(C)=O)cc1 | enzyme activity, inhibitor | 1 µM | remaining activity | 82.1% |
| COc1cc2nccc(Oc3ccc(NC(=O)c4c5n(n(-c6ccc(F)cc6)c4=O)CCCC5)cc3)c2cc1OC | enzyme activity, inhibitor | 0.1 µM | inhibition | 22% |
| COc1ccc(NC(=O)c2c(Nc3ccccc3)sc(C#N)c2NC(=O)CNc2ccc(Br)cc2)cc1 | enzyme activity, inhibitor | 10 µM | remaining activity | 35.4% |
| CN(C)C1CCN(CC#Cc2nn(C3CCCC3)c3nc(NCc4ccccc4)ncc23)C1 (stereo not shown) | enzyme activity, inhibitor, FRET | 1 µM | inhibition | 14% |
| COc1ccc(NC(=O)c2c(Nc3ccccc3)sc(C#N)c2NC(=O)CNc2ccc(Cl)cc2)cc1 | enzyme activity, inhibitor | 0.1 µM | remaining activity | 61.3% |
| COc1ccc2cc(OCC3(C(=O)O)CN(C(=O)c4ccc(F)cc4)C3)ccc2c1 | cell-free assay, competition with immobilised ligand | 1 µM | remaining binding | 100% |
| C[S+]([O-])c1ccc(-c2nc(-c3ccncc3)c(-c3ccc(F)cc3)[nH]2)cc1 (stereo not shown) | cell-free assay | 0.5 µM | remaining signal | 99.2% |
| FC(F)(F)c1ccc2c(c1)nc(-c1cccnc1)n2C1CC1 | cell-free assay, competition with immobilised ligand | 1 µM | remaining binding | 100% |
| Nc1ncnc2occ(-c3ccc(NC(=O)Nc4cc(C(F)(F)F)ccc4F)cc3)c12 | cell-free assay | 20 µM | remaining signal | 0% |
| CC(=O)N1CCC(c2ccc(C(=O)NC3=NCCN3)cc2C(F)(F)F)CC1 | cell-free assay, competition with immobilised ligand | 1 µM | remaining binding | 80% |
| CNC(=O)c1c(C)oc2cc(Oc3ncnc4cc(OC)c(OC)cc34)ccc12 | enzyme activity, inhibitor | 0.1 µM | inhibition | 89.9% |
| Cn1nc(C(=O)NCc2ccc(C(=O)O)cc2)cc1-c1ccc2[nH]ccc2c1 | cell-free assay, competition with immobilised ligand | 0.1 µM | remaining binding | 85% |
| CSc1nc(C)c(-c2ccnc(Nc3ccc(N4CCOCC4)cc3)c2)[nH]1 | enzyme activity, inhibitor | 10 µM | inhibition | 95.1% |
| O=C(O)c1cc(-c2ccc(C3CCNCC3)cc2)c2ccc(-c3ccc(C(F)(F)F)cc3)cc2c1 | cell-free assay, competition with immobilised ligand | 1 µM | remaining binding | 100% |
| COc1ccc(NC(=O)c2c(Nc3ccccc3)sc(C#N)c2NC(=O)CNc2ccc([N+](=O)[O-])cc2)cc1 | enzyme activity, inhibitor | 10 nM | remaining activity | 98% |
